Test results reported in ChEMBL document CHEMBL5661969, “Preclinical evaluation of a potent novel DNA-dependent protein kinase inhibitor NU7441” (Cancer Res, 2006).

Legend:
[1] = Growth inhibition of human LoVo cells at 1 umol/L measured after 5 days by crystal violet staining based assay relative to control; format: toxicity, cell-based; details: dose 1 µmol/L, time 5 day, read-out: GI
Outline: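 LoVo and SW620 cells in 96-well plates under 5-day continuous exposure to agent, and growth measured relative to control.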

[2] = test system: LoVo; test: Cell cycle arrest in human LoVo cells assessed as increase in G1-phase cell population at 1 umol/L measured after 1 hr by propidium iodide staining based flow cytometry relative to control; format: toxicity; details: 1 µM, dose 1 µmol/L
Outline: (§1)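 Asynchronous SW620 or LoVo cells, seeded 24 h earlier, given control or 1 μmol/L agent medium for 1 h before ionizing radiation, etoposide or doxorubicin, then incubated a further 16 h. Cells fixed in 70% ethanol, stained with propidium iodide (400 μg/mL) plus RNase (1 mg/mL), and analysed by 488 nm flow cytometry.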

[3] = test system: LoVo; test: Cell cycle arrest in human LoVo cells assessed as reduction in S-phase cell population at 1 umol/L measured after 1 hr by propidium iodide staining based flow cytometry relative to control; format: toxicity; set-up: scale not given: the % may be the effect or the level left; details: 1 µM, dose 1 µmol/L; outline: as §1
[4] = Cmax in BALB/c mouse at 5 mg/kg, iv by HPLC analysis; format: ADME, organism-based; details: in vivo
Outline: (§2)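 Female BALB/c mice dosed 5 mg/kg i.v. in 10% DMSO/10% cyclodextrin in saline, or 10 mg/kg i.p. or orally at 1 mg/mL in 40% PEG400/saline. Plasma taken at 5, 10, 15, 30, 60, 90, 120, 180, 240 and 360 min, three mice per time. Acetonitrile precipitation, C18 HPLC with UV detection at 329 nm against a plasma standard curve. Parameters derived from mean concentrations.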

[5] = Elimination half life in BALB/c mouse at 5 mg/kg, iv by HPLC analysis; format: ADME, organism-based; details: in vivo, read-out: beta t1/2; outline: as §2
[6] = Clearance in BALB/c mouse at 5 mg/kg, iv by HPLC analysis; format: ADME, organism-based; details: in vivo; outline: as §2
[7] = AUClast in BALB/c mouse at 10 mg/kg, po by HPLC analysis; format: ADME, organism-based; details: in vivo; outline: as §2
[8] = AUCinfinity in BALB/c mouse at 10 mg/kg, po by HPLC analysis; format: ADME, organism-based; details: in vivo; outline: as §2
[9] = Elimination half life in BALB/c mouse at 10 mg/kg, po by HPLC analysis; format: ADME, organism-based; details: in vivo, read-out: beta t1/2; outline: as §2
[10] = Tmax in BALB/c mouse at 10 mg/kg, ip by HPLC analysis; format: ADME, organism-based; details: in vivo; outline: as §2
[11] = AUClast in BALB/c mouse at 10 mg/kg, ip by HPLC analysis; format: ADME, organism-based; details: in vivo; outline: as §2
[12] = Clearance in BALB/c mouse at 10 mg/kg, ip by HPLC analysis; format: ADME, organism-based; details: in vivo; outline: as §2
[13] = Bioavailability in BALB/c mouse at 10 mg/kg, ip by HPLC analysis; format: ADME, organism-based; details: in vivo; outline: as §2
[14] = Ratio of drug level in tumor to plasma of human SW620 cell xenografted athymic nude CD1 mouse at 10 mg/kg, ip measured after 15 mins by HPLC analysis; format: ADME, organism-based; details: tumor and plasma
Outline: (§3)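 Female CD-1 nu/nu mice bearing s.c. flank SW620 tumours (1×10^7 cells, ~650 mm³ at 10–14 days) given 10 mg/kg i.p. Tissues snap frozen, homogenised 1:3 in PBS. Acetonitrile precipitation, C18 HPLC with acetate pH 5/acetonitrile 75:25 mobile phase, UV 329 nm; tissue levels by method of addition. Tissue/plasma ratio, mean of three mice per time.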

[15] = Ratio of drug level in kidney to plasma of human SW620 cell xenografted athymic nude CD1 mouse at 10 mg/kg, ip measured after 15 mins by HPLC analysis; format: ADME, organism-based; details: kidney and plasma; outline: as §3
[16] = Ratio of drug level in kidney to plasma of human SW620 cell xenografted athymic nude CD1 mouse at 10 mg/kg, ip measured after 30 mins by HPLC analysis; format: ADME, organism-based; details: kidney and plasma; outline: as §3
[17] = Ratio of drug level in kidney to plasma of human SW620 cell xenografted athymic nude CD1 mouse at 10 mg/kg, ip measured after 60 mins by HPLC analysis; format: ADME, organism-based; outline: as §3
[18] = Ratio of drug level in kidney to plasma of human SW620 cell xenografted athymic nude CD1 mouse at 10 mg/kg, ip measured after 240 mins by HPLC analysis; format: ADME, organism-based; outline: as §3
[19] = Ratio of drug level in liver to plasma of human SW620 cell xenografted athymic nude CD1 mouse at 10 mg/kg, ip measured after 60 mins by HPLC analysis; format: ADME, organism-based; outline: as §3
[20] = In vivo inhibition of DNA-PK in human SW620 cells xenografted athymic nude CD1 mouse assessed as potentiation of etoposide phosphate-induced antitumor activity by measuring tumor growth delay at 10 mg/kg, ip administered 5 times daily for 5 days (reference value: 2.7 day); format: functional, SW-620; details: time 5 day
Outline: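 CD-1 nude mice carry palpable s.c. SW620 xenografts (~5×5 mm, 8-10 days), five per group. Treated i.p. daily for 5 days with saline, agent in 40% PEG 400/saline, etoposide phosphate 11.35 mg/kg (equal to 10 mg/kg etoposide), or both, agent given immediately before etoposide phosphate. Read-outs are median relative tumour volume, time to 4× volume (growth delay) and body weight.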

Q: With O=c1cc(N2CCOCC2)oc2c(-c3cccc4c3sc3ccccc34)cccc12 as the molecule, how does the inhibition at 120 h, 1 µM [1] read?
A: 78%

Q: What about the Activity [2] of the same molecule?
A: 54%

Q: What about the Activity [3] of the same molecule?
A: 72%

Q: What about the Cmax [4] of the same molecule?
A: 1600 ng/mL

Q: And the half-life [5]?
A: 46 min

Q: And the clearance [6]?
A: 65 mL/min/kg

Q: And the AUC(0-t) [7]?
A: 817 ng·h/mL

Q: What about the AUC(0-inf) [8] of the same molecule?
A: 1200 ng·h/mL

Q: What about the half-life [9] of the same molecule?
A: 127 min

Q: What about the Tmax [10] of the same molecule?
A: 5 min

Q: What about the AUC(0-t) [11] of the same molecule?
A: 2500 ng·h/mL

Q: What about the CL/F [12] of the same molecule?
A: 66 mL/min/kg

Q: And the bioavailability [13]?
A: 100%

Q: And the Kp at 0.25 h [14]?
A: 0.38

Q: And the Kp at 0.25 h [15]?
A: 4.2

Q: And the Kp at 0.5 h [16]?
A: 3.4

Q: What about the Kp at 1 h [17] of the same molecule?
A: 3.6

Q: And the Kp at 4 h [18]?
A: 1

Q: And the Kp at 1 h [19]?
A: 5.4

Q: And the Time [20]?
A: 5.4 days
